Experimental data from different studies.
Target: Mitogen-activated protein kinase 9 (MAPK9, Homo sapiens, UniProt P45984)

With `Nc1ncc(-c2nc(N3CCOCC3)nc(N3CCOCC3)n2)c(C(F)F)n1` the remaining binding was 83% (binding; competition with immobilised ligand; 10 µM).
`Cn1cncc1[C@@](O)(COc1ccc(C#N)cc1-c1ccc(OC(F)(F)F)cc1)c1ccc(C#N)cc1` gave a remaining binding of 92% (cell-free assay; competition with immobilised ligand; 1 µM).
With `Cc1nn(C)cc1-c1nc2c(N3CCN(Cc4ccc(Cl)cc4)CC3)c(Cl)cnc2[nH]1` the remaining binding was 100% (binding; competition with immobilised ligand; 1 µM).
For `Cn1cc(-c2cc(F)cc(N3CCn4c(cc5c4CCCC5)C3=O)c2CO)cc(Nc2ccc(N3CCN(C4COC4)CC3)cn2)c1=O`, the inhibition was 1% (enzyme activity; inhibitor; 0.1 µM).
`O=c1[nH]c2ccccc2n1C1CCN(Cc2ccc(-c3[nH]c4cc5ncnc5cc4nc3-c3ccccc3)cc2)CC1` has a remaining signal of 91.9% (cell-free assay; 0.5 µM).
`Cn1cc(-c2cccc(N3CCc4c(sc5c4CC(C)(C)C5)C3=O)c2CO)cc(Nc2ccncn2)c1=O` gave an inhibition of 12% (enzyme activity; inhibitor; 1 µM).
`COc1ncccc1-c1cnn2ccc(N3CCN(C(=O)OC(C)C)CC3)nc12` gave a remaining binding of 100% (binding; competition with immobilised ligand; 1 µM).
The remaining activity of `CC(C)(C)c1cc(C=C(C#N)C#N)cc(Br)c1O` is reported as 103% (enzyme activity; inhibitor; 0.5 µM).
